Consider nine compounds from article PMC8753982 (ACS chemical neuroscience, 2019).

Molecules are shown by their SMILES. Entries after “also recorded” stand apart in the source; their conditions may differ.

In assay [1] the target is T1, endogenous mGlu5 in striatal neurons (Rattus norvegicus, UniProt P31424). Description: Single cell Ca2+ imaging. Type of assay: cell-based. As to conditions: for effect on Quis-mediated Ca2+ responses (intracellular mGlu5): compound at 1, 5, 10 μM; for effect on single cell intracellular responses at 10-fold IC50: at 10-fold their IC50 values (refs 20, 25). In outline: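 Primary striatal cultures from 1-day-old neonatal rat pups, on gridded glass dishes, loaded with 5 μM Oregon Green 488 BAPTA-AM. Cultures were preincubated with 20 μM CPCCOEt (mGlu1 antagonist) plus 25 μM AMPA receptor antagonist, then imaged by confocal microscopy during agonist (Quis 10 μM) and NAM (1, 5, 10 μM) exposure. Signals were taken as fractional fluorescence change over basal and normalized to Quis response (% Quis).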

The target in assay [2] is mGlu5 (mGlu5/HEK stable cell line) (Rattus norvegicus, UniProt P31424). The experiment in a line: Fluorescence-based Ca2+ flux assay with a microplate reader. The format is cell-based. The note with it: for LLE: LLE = pIC50 − log P (consensus log Po/w Table 1, IC50 Table 3).
Assay [3] concerns the target T1, endogenous mGlu5 in striatal neurons. The assay is described as above. The format is cell-based.
Assay [4] has as its target T2, endogenous mGlu5 in hippocampal neurons (Rattus norvegicus, UniProt P31424). Described as above. The format is cell-based.
Assay [5] addresses endogenous mGlu5 in cortical neurons (Rattus norvegicus, UniProt P31424). The assay is described as above. Type of assay: cell-based.
A further assay has as its system mGlu5 (mGlu5/HEK cells). Description: Single cell Ca2+ imaging. As to conditions: for effect on DHPG-induced oscillatory Ca2+ response: DHPG 100 μM, NAM applied after agonist at 1, 5, 10 μM; for effect of NAM pretreatment on DHPG or Quis-mediated Ca2+ responses: DHPG 100 μM or Quis 10 μM. Type of assay: cell-based.
A further assay relates to mGlu5. As to conditions: read-out: published IC50; cited from earlier work.
Assay [6] has as its system mGlu5 (mGlu5/HEK stable cell line). The experiment in a line: Fluorescence-based Ca2+ flux assay with a microplate reader. Type of assay: cell-based. As to conditions: LLE = pIC50 − log P (consensus log Po/w Table 1, IC50 Table 3). (Calcium assays in cells follow changes in intracellular calcium, usually with a dye or a luminescent sensor.)
For assay [7], the target named is T2, endogenous mGlu5 in hippocampal neurons. Description: Single cell Ca2+ imaging. The note with it: pretreatment 1 μM, Quis 10 μM. The format is cell-based.

endogenous mGlu5 in cortical neurons, sequence (P31424 21-1203): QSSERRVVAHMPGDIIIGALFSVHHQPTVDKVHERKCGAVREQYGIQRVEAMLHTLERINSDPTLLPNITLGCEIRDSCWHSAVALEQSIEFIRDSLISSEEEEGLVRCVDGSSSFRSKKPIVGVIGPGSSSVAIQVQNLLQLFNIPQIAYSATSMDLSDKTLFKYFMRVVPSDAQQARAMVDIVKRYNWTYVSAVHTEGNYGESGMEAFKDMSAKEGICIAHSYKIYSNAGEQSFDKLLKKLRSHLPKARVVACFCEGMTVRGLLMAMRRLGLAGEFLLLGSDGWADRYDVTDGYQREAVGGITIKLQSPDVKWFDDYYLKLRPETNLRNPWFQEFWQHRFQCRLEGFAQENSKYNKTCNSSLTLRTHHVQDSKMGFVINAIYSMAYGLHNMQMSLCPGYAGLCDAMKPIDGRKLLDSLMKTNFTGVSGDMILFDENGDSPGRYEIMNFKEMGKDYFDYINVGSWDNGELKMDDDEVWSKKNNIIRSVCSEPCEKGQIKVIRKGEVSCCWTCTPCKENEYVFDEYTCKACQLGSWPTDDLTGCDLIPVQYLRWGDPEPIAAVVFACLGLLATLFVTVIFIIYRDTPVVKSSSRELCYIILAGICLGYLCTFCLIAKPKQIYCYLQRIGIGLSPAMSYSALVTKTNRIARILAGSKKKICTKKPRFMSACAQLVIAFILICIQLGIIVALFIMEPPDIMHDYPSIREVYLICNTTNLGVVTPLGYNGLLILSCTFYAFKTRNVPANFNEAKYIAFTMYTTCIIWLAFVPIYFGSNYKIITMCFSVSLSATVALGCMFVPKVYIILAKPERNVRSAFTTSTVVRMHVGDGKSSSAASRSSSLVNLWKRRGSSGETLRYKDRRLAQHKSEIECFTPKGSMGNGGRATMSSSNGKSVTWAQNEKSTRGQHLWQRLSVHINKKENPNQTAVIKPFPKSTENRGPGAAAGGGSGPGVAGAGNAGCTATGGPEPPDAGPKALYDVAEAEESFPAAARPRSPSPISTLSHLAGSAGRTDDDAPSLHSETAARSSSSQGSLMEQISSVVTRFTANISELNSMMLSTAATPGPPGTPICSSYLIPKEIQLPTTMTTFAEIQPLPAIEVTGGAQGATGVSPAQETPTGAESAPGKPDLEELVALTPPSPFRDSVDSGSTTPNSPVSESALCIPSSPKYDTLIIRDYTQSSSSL
mGlu5 (mGlu5/HEK stable cell line) (Rattus norvegicus, UniProt P31424), sequence (P31424 21-1203): as above
T2 sequence (P31424 21-1203): as above
T1 sequence (P31424 21-1203): as above
mGlu5 (mGlu5/HEK stable cell line), sequence (P31424 21-1203): as above

`NC(CC1c2ccccc2Sc2ccccc21)(C(=O)O)C1CC(C(=O)O)C1` (mixture of isomers) [LY393053, 2-Amino-2-(3-cis/trans-carboxycyclobutyl)-3-(9H-thioxanthen-9-yl) propionic acid]: the “effect on Quis-mediated Ca2+ responses (intracellular mGlu5)” value (“effect on Quis-mediated Ca2+ responses” for short) in assay [1] (striatal neurons, Quis 10 μM) is “neither 5MPEP,[34] a neutral allosteric modulator, nor LY393053 affected Quis-induced Ca^2+ rises”.
In the case of `Cc1cccnc1C#Cc1ccccc1` [5MPEP, 5-methyl-6-(phenylethynyl)-pyridine], the “effect on Quis-mediated Ca2+ responses” value in [1] (striatal neurons, Quis 10 μM) was “neither 5MPEP,[34] a neutral allosteric modulator, nor LY393053 affected Quis-induced Ca^2+ rises”.
By IC50 is commonly meant the concentration that gives 50% inhibition. In [2], `COC(=O)N1CC[C@@H]2[C@H]1CCC[C@@]2(O)C#Cc1cccc(C)c1` [AFQ056, methyl (3aR,4S,7aR)-4-hydroxy-4-[(3-methylphenyl)ethynyl]octahydro-1H-indole-1-carboxylate] gave an LLE of 4.57. Further, the half-inhibitory concentration (IC50) in assay [3] was 9440 ± 3780 nM; in assay [4], 257 ± 27.4 nM; in [5] it was 270 ± 73 nM; in the assay with mGlu5, 30 nM. Further, the “fold shift of IC50 between mGlu5/HEK cells and striatal cultures” value in assay [3] was determined as 250 fold. In addition, the “effect on DHPG-induced oscillatory Ca2+ response” value in the assay with mGlu5 (mGlu5/HEK cells) is listed as “inhibited; also recorded: blocked”. Also, the “effect on Quis-induced Ca2+ response” value with mGlu5 (mGlu5/HEK cells) (Quis 10 μM, NAM at 1, 5, 10 μM) is “inhibited; also recorded: blocked”. Further, the “effect of NAM pretreatment on DHPG or Quis-mediated Ca2+ responses” value (from here on “effect of NAM pretreatment”) with mGlu5 (mGlu5/HEK cells) is recorded as “completely blocked”. In assay [1] (striatal neurons, Quis 10 μM), the “effect on Quis-mediated Ca2+ responses” value is recorded as “neither 1, 5, nor 10 μM AFQ056 blocked Quis-mediated Ca^2+ responses; also recorded: did not completely block; also recorded: fails to block”. Moreover, the “effect on DHPG-induced Ca2+ response” value in assay [1] (striatal neurons, pre- or post-treatment, cell-surface only agonist DHPG) is “blocked”.
The compound `C[C@@H](Oc1nnc(-c2ccncc2)n1C)c1cc(-c2cccc(Cl)c2)on1` [AZD2066, 4-[5-[(1R)-1-[5-(3-chlorophenyl)-3-isoxazolyl]ethoxy]-4-methyl-4H-1,2,4-triazol-3-yl]pyridine] registered an LLE in assay [6] of 4.29. Besides, the concentration for half-maximal inhibition (IC50) came out at 3560 ± 520 nM in [3], 96.2 ± 17.8 nM in assay [4] and 380 ± 78 nM in [5]. For the same compound, the “effect on DHPG-induced oscillatory Ca2+ response” value with mGlu5 (mGlu5/HEK cells) was “blocked”. In the assay on mGlu5 (mGlu5/HEK cells), the “effect of NAM pretreatment” value is reported as “completely blocked”. For the same compound, the “effect on single cell intracellular responses at 10-fold IC50” value in [1] is listed as “did not block”. For the same compound, in assay [1] (striatal neurons, Quis 10 μM), the “effect on Quis-mediated Ca2+ responses” value was “less effective”.
In the case of `N[C@H](C(=O)O)c1cc(O)cc(O)c1` [DHPG, (S)-3,5-dihydroxyphenylglycine], the “maximum DHPG-induced Ca2+ increase, % of the Quis-induced response” value in assay [3] (plate reader, cell type not given) is reported as 15–20%.
As for `CN1CC(=O)N=C1NC(=O)Nc1cccc(Cl)c1` [Fenobam, N-(3-chlorophenyl)-N′-(4,5-dihydro-1-methyl-4-oxo-1H-imidazol-2-yl)urea], the LLE was 5.50 in assay [2] and 2.94 in [5] (cortical, LLE = pIC50 − log P (consensus log Po/w Table 1, IC50 Table 3)). The concentration for half-maximal inhibition (IC50) in assay [3] was found to be 2930 ± 480 nM; in assay [4], 442 ± 150 nM; in assay [5], 807 ± 53.5 nM. Further, the “fold shift of IC50 between mGlu5/HEK cells and striatal cultures” value in assay [3] came out at 16 fold. Further, the “effect on DHPG-induced oscillatory Ca2+ response” value with mGlu5 (mGlu5/HEK cells) is on record as “blocked”. Besides, the “effect on Quis-induced Ca2+ response at 1 μM NAM” value was “less effective” in the assay with mGlu5 (mGlu5/HEK cells) (pretreatment 1 μM, Quis 10 μM); “less effective” in [7]; “less effective” in [1] (striatal, pretreatment 1 μM, Quis 10 μM). In the assay with mGlu5 (mGlu5/HEK cells), the “effect of NAM pretreatment” value is recorded as “completely blocked”. Moreover, the “effect on single cell intracellular responses at 10-fold IC50” value in assay [1] was “did not block”. The “effect on Quis-mediated Ca2+ responses” value in [1] (striatal neurons, Quis 10 μM) is reported as “less effective”.
With `Cc1cccc(C#Cc2ccccc2)n1` [MPEP, 2-methyl-6-(phenylethynyl)pyridine], in the assay on mGlu5 (mGlu5/HEK cells), the “effect on DHPG-induced oscillatory Ca2+ response” value was “blocked” and the “effect of NAM pretreatment” value was “completely blocked”.
What is called EC50 is the concentration at which the effect is half-maximal. Consider `N[C@@H](Cn1oc(=O)[nH]c1=O)C(=O)O` [Quis, Quisqualate], for which the “Quis EC80” value came out at 125 ± 32.3 nM in [2], 5250 ± 1430 nM in assay [3] (striatal), 515 ± 51.4 nM in assay [4] (hippocampal) and 670 ± 223 nM in assay [5] (cortical). Further, the EC50 came to 1310 ± 360 nM in assay [3], 122 ± 12.1 nM in assay [4] and 168 ± 55.8 nM in assay [5]. Besides, the “fold difference in EC50 between the cortical and hippocampal neurons and the striatum, respectively” value in assay [3] (Quis) is given as 8–10 fold. Further, in assay [3] (mGlu5/HEK versus endogenous mGlu5-expressing striatal neurons), the “fold difference in the EC50 for Quis in HEK cells versus striatal neurons” value was found to be 42 fold. In assay [3] (striatum, Quis with versus without LY393053 20 μM), the “difference in EC50 between cell surface and intracellular mGlu5” value is on record as “no difference in EC50”. Moreover, the “fold difference in potency, Quis with versus without LY393053” value in assay [4] (hippocampus, LY393053 20 μM) was ~1.8 fold; in assay [5] (cortex, LY393053 20 μM) it was ~1.8 fold.
In the case of `Cc1nc(C#Cc2ccnc(Cl)c2)c(C)n1-c1ccc(F)cc1` [RG7090, 2-chloro-4-((1-(4-fluorophenyl)-2,5-dimethyl-1H-imidazol-4-yl)ethynyl)pyridine], in assay [6], the LLE came to 4.59. Besides, the IC50 amounted to 62 ± 17.5 nM in [3], 8.97 ± 3.4 nM in assay [4] and 80.2 ± 16.8 nM in assay [5]. The “fold difference of potency in cortical neurons versus HEK cells” value in assay [5] came out at 45 fold. Also, the “effect on DHPG-induced oscillatory Ca2+ response” value with mGlu5 (mGlu5/HEK cells) was “blocked”. Besides, in the assay on mGlu5 (mGlu5/HEK cells), the “effect of NAM pretreatment” value is given as “completely blocked”. Also, the “effect on Quis-mediated Ca2+ responses” value in [1] (striatal neurons, Quis 10 μM) is recorded as “most effective; also recorded: very effective”.
